An excerpt weighted towards active compounds, which were near 1.9% of everything screened.
CaV13 ICDI inh: Disruptors of the CACNA1D IQ motif to Ca2+-dependent inactivation inhibitor domain association, primary screening, Förster resonance energy transfer in intact living …. 340,000 compounds, 0.098% hits. inhibition, % at 12.3 µM. HEK cells, CFP/YFP FRET ICDI-IQ, plate reader, 10 min; percent FRET-ratio fall versus neutral wells. AID 743397;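 active = mean replicate inhibition of at least 30% and at least 1% of replicates passing that level; inconclusive = only one of the two criteria is met; inactive = neither criterion is met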;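 note: 0% = median of the neutral control wells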
RanGTP-Imp inh: inhibitors of RanGTP-importin-beta interaction, primary screen, biochemical, FRET, CFP-Ran, YFP-importin-beta, homogeneous; Ran GTPase (GTP-bound) - importin-beta complex; cell-free CFP-Ran/YFP-importin-beta FRET ratio; inhibition, % (concentration not given with the values); 300,000 compounds, 1.1% hits; AID 2216, 2009;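 active = more than half of the replicate wells show a fall in the fluorescence ratio signal beyond about 16%, limit read from the data, passing the limit was not always enough; inconclusive = exactly half of the replicate wells pass the set limit; inactive = fewer than half of replicates pass the limit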;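 note: 0% = DMSO wells and 100% = Ran loaded with GDP instead of GTP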
Runt-SMMHC FRET: inhibitors of RUNX1 Runt–CBFb-SMMHC binding, primary screen, biochemical, FRET, Cerulean-Runt, Venus-CBFb-SMMHC, uHTS. 220,000 compounds, 0.74% hits. Runt-related transcription factor 1 (Homo sapiens) + Core-binding factor subunit beta …. AID 1434, 2008. Cerulean-Runt/Venus-CBFb-SMMHC FRET ratio 530/480, 1 h. inhibition, % at 20 µM;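 active = mean inhibition across duplicate retests at 20 µM reaching about 50%, limit read from the data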;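 note: 0% = DMSO wells and 100% = wells with excess untagged CBFb-SMMHC; inhibitors lower the FRET ratio by blocking Runt binding to CBFb-SMMHC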
LANA-H2B inh: blockers of LANA interaction with H2A/H2B – biochemical, FP readout, HTS, primary screen; inhibition, % (concentration not given with the values); AID 2629, 2010; Protein LANA1 (Human herpesvirus 8 type P (isolate GK18)), Q9QR71; 320,000 compounds, 0.6% hits; cell-free LANA-H2A/H2B peptide, fluorescence polarization; in the data active = inhibition mostly above about 10%, no sharp cut-off; inactive = mostly below about 6.7%
Runt-CBFb FRET: inhibitors of RUNX1 Runt–CBFb binding, primary screen, biochemical, FRET, Cerulean-Runt, Venus-CBFb, uHTS. inhibition, % at 20 µM. Cerulean-Runt/Venus-CBFb FRET ratio 530/480, 1 h. 220,000 compounds, 0.46% hits. AID 1496, 2009. Runt-related transcription factor 1 (Homo sapiens) + Core-binding factor subunit beta …;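 active = inhibition over about 50% at 20 µM in the single-dose screen, limit read from the data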;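 note: 0% = DMSO wells and 100% = excess unlabeled CBFb competitor control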
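test system = Cerulean-tagged RUNX1 Runt domain (FRET donor) fusion protein | reagent = Venus-CBFb binding partner, 100 nM | incubation = protein complex preformed 1 h, compound exposure 1 h, room temperature, dark | detection = FRET fluorescence | read-out basis = loss of energy transfer signal | controls = 5 µM unlabeled CBFb as full-inhibition high control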
HDAC3 inhib: HDAC3 deacetylase inhibitors, primary screen, biochemical, fluorescence, cell-free homogeneous. Histone deacetylase 3 (Homo sapiens), O15379. recombinant HDAC3, fluorogenic peptide/trypsin coupled. inhibition, % at 8.3 µM. 320,000 compounds, 0.15% hits. AID 2718, 2010; in the data active = inhibition above about 26%, passing the limit was not always enough; inconclusive = no clear call, values can overlap the other calls
The depositor's hits bear a star; ? = inconclusive; · = no result shown; + = active, no number; ! = repeats disagree.

SMILES	CaV13 ICDI inh	RanGTP-Imp inh	Runt-SMMHC FRET	LANA-H2B inh	Runt-CBFb FRET	HDAC3 inhib
CCOc1ccc([N+](=O)[O-])cc1CNCCc1ccccc1	-6	-4	1	1	-1	6
C=CCNC(=O)c1c(N)n(Cc2ccco2)c2nc3ccccc3nc12	-2	77*	42	-2	76*	-44
CCOc1cc2c(cc1OCC)-n1cccc1C(c1cccc([N+](=O)[O-])c1)NC2 (stereo not given)	-19	4	·	-2	·	2
CCC(C)NC(=O)c1c(N)n(Cc2ccc3c(c2)OCO3)c2nc3ccccc3nc12 (stereo not given)	-4	60*	26	4	5	5
CCCCOCCCn1c(N)c(C(=O)OC(C)COC)c2nc3ccccc3nc21 (stereo not given)	-4	5	128*	1	41	-28
C/C=C/c1ccc2c(c1)OCO2	·	·	·	11*	·	6
CCCCn1c(O)c(/C=N/NC(=O)c2ccncc2)c(=O)[nH]c1=O	-5	1	5	-2	3	3
N/C(=N\[N+](=O)[O-])N1CCN(C(=O)OC2CCCC2)CC1	-2	4	·	2	·	-7
CC(C)N1C(=O)NC(=O)C2(Cc3cc([N+](=O)[O-])ccc3N(C)C2c2ccccc2)C1=O (stereo not given)	-6	-2	-2	4	-1	9
COCCNC(=O)c1c(N)n(Cc2ccco2)c2nc3ccccc3nc12	-4	90*	42	-7	58*	-43
NC(Cc1ccccc1)Cc1ccccc1	-7	3	-2	0	0	1
CCOc1ccc(-c2c(C)n(-c3ccc(OCC)cc3)c3[n+]2CCCCC3)cc1	-3	-4	-1	2	0	0
CCOCN(C(=O)CCl)c1c(C)cccc1CC	-7	-3	·	·	·	·
CCn1c(O)c(/C=N/NC(=O)c2ccccc2)c(=O)n(CC)c1=S	4	11	70*	-1	36	0
CC(Cc1ccccc1)NC(=O)c1ccc(N)cc1 (stereo not given)	0	-3	·	2	·	-10
CC(C)c1ccc(-n2c(O)c(/C=N/NC(=O)c3ccccc3O)c(=O)[nH]c2=S)cc1	-16	3	59*	-1	21	8
Cc1cc(OCCCC(=O)NCc2cccs2)ccc1Cl	-4	5	0	23*	-2	6
C=C1[C@H]2CC[C@H]3[C@]4(C)C[C@H](O[C@@H]5OC(CO)[C@@H](OSOOO)[C@H](OS(=O)(=O)O)[C@H]5OC(=O)CC(C)C)C[C@@H](C(=O)O)[C@H]4CC[C@]3(C2)[C@H]1O (stereo not given in full)	-9	·	·	2	·	0
COCCCn1c(N)c(C(=O)Nc2sc3c(c2C(=O)OC)CCCC3)c2nc3ccccc3nc21	·	12	8	-1	93*	-10
Fc1ccc(C(OCCN2CCCC2)c2ccc(Br)cc2)cc1 (stereo not given)	-3	3	4	13*	1	4
O=[N+]([O-])c1ccc(N2CCCCCC2)c2nonc12	-4	-60	·	-16	·	0
CNC(=O)CSP(=S)(OC)OC	-5	·	·	·	·	·
O=c1ccc2cc(O[C@@H]3O[C@@H](CO)[C@H](O)[C@@H](O)[C@@H]3O)c(O)cc2o1	13	102*	·	-3	·	-354
CCOC(=O)C1SC2(C(F)(F)F)CC1(O)c1c(C)cc(C)nc1O2 (stereo not given)	-5	4	-2	2	-2	44*
Cc1cccc(-n2c(O)c(/C=C3/C(c4ccccc4)=Nc4ccccc43)c(=O)[nH]c2=O)c1	-5	2	-15	86*	-5	-2
SMILES	CaV13 ICDI inh	RanGTP-Imp inh	Runt-SMMHC FRET	LANA-H2B inh	Runt-CBFb FRET	HDAC3 inhib
CCC1(CC(C)C)C(=O)NC(=S)NC1=O	-6	·	·	·	·	·
Cc1c(NS(=O)(=O)c2ccccc2)ccc([N+](=O)[O-])c1Cl	-7	·	·	·	·	·
CCCC1(CC(C)C)C(=O)NC(=S)NC1=O	-10	·	·	·	·	·
CN(C)C(=O)Oc1ccc2nnc3ccnn3c2c1	-3	72*	·	2	·	?
O=C1NC(=O)N(CCNc2ncc(C(F)(F)F)cc2Cl)C(=O)C1Cc1ccc(Cl)cc1 (stereo not given)	-3	3	0	5	-6	8
COc1ccc(CN2Cc3cnnn3-c3ccccc3C2C#N)cc1 (stereo not given)	-10	·	·	·	·	·
O=C(CCN1CC2CCC(CC2)C1)c1cccs1	-6	·	·	·	·	·
Cc1cc(C)c(C(=O)N2CCC3(CC2)OCCO3)c(C)c1	-5	5	·	28*	·	11
Cc1ccc(N)c(C)c1	·	·	·	37*	·	1
CCOc1ccc(N2C(=O)/C(=C/c3ccco3)C(=O)NC2=S)cc1	·	2	·	6	·	0
O=C1NC(=O)C2=Cc3ccc(O)cc3OC2(O)N1 (stereo not given)	·	·	90*	·	3	·
Nc1ccc2ccc3cccc[n+]3c2c1	+	-337	·	36*	·	-2
Nc1c(Br)cc([N+](=O)[O-])cc1[N+](=O)[O-]	·	·	·	26*	·	-1
c1ccc2nc(N3CCNCC3)ccc2c1	-4	·	·	0	·	5
CCNCC1(c2ccc(OC)c(OC)c2)CCCC1	-5	60*	24	2	12	-6
CCC/C=N/O	·	·	·	32*	·	3
CC(=O)CCC(C)=O	·	·	·	+	·	2
CCC(C)NC(=O)c1c(N)n(CCCOC)c2nc3ccccc3nc12 (stereo not given)	-1	112*	20	-2	-10	-34
CC12CC(c3ccccc3O1)C(C(=O)OCc1ccccc1)C(=O)N2 (stereo not given)	99*	4	2	-5	-1	8
COc1ccc2ccc(O)c(CN3CC=C(c4ccccc4)CC3)c2c1	3	-8	0	0	2	0
